Assay type in all cases: cell-based
Experiment [1] addresses T1, HLA class II histocompatibility antigen, DRB1-15 beta chain (Homo sapiens, UniProt P01903+P01911, A100R/D57E/F55L/F60I/F76Y/I96L/L162R/M171V/P40L/Q125E/R42F/V115G/Y59C). Briefly: Displacement of biotin-HA from recombinant soluble HLA-DR1 expressed in […] by ELISA.
In experiment [2] the target is HLA class II histocompatibility antigen, DRB1-15 beta chain (Homo sapiens) (UniProt P01911). In words: Binding affinity to recombinant soluble HLA-DR1 expressed in […] assessed as relative fluorescence intensity by fluorescence spectral assay.
For experiment [3] the target is unchanged. Briefly: Activation of HLA-DR1 positive B cells assessed as IL2 secretion. In outline: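 HLA-DR1-positive B cells were pulsed with peptide and used as antigen-presenting cells for the HLA-DR1-restricted, HA-specific HA1.7 T cell hybridoma. Activation was read as IL-2 secretion in a thymidine incorporation bioassay, in c.p.m. Triplicate measurements, with SD shown.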

For experiment [4] the target is unchanged. Briefly: Binding affinity to recombinant soluble HLA-DR1 expressed in […] assessed as fluorescence lifetime by fluorescence lifetime imaging microscopy.
Experiment [5] has as its target T1, HLA class II histocompatibility antigen, DRB1-15 beta chain. Briefly: Displacement of biotin-HA from recombinant soluble HLA-DR1 expressed in human T2 cells at acidic pH by ELISA.
In experiment [6] the target is HLA class II histocompatibility antigen, DRB1-15 beta chain (Homo sapiens) (UniProt P01911). In words: Binding affinity to recombinant soluble HLA-DR1 expressed in human T2 cells assessed as increase in fluorescence lifetime at 1 uM by fluorescence lifetime imaging microscopy.

The structures appear in SMILES notation. Calls of active or inactive are those of the source. The rule behind the calls is not given here. *1 amine or outer side, *2 acyl side, *3 side chain or, on linkers, in order; H or OH if unused. Where a SMILES comes first, the peptide text is derived from it. [ ]: non-standard residue; d: D form. The star is where a group is joined. X1 = CN(C)c1ccc2c(c1)C(=O)N(C[C@H](N[*:1])C(=O)[*:2])C2=O; X2 = CN(C)c1ccc2cc(C(=O)O)c(C(=O)*)cc2c1; X3 = CN(C)c1ccc(CC(=O)*)c(C(=O)O)c1; Dap = NC[C@H](N)C(=O)O Some results are limits rather than exact numbers.

Turning to `CN(C)c1ccc2c(c1)C(=O)N(C[C@H](NC(=O)OCC1c3ccccc3-c3ccccc31)C(=O)O)C2=O`, in experiment [1], the IC50 was more than 1000 nM.
Take `CC(C)C[C@H](NC(=O)[C@H](CCCCN)NC(=O)[C@H](CC(C)C)NC(=O)[C@@H](NC(=O)[C@H](CC(N)=O)NC(=O)[C@H](CCC(N)=O)NC(=O)[C@H](CCCCN)NC(=O)[C@@H](NC(=O)[C@H](Cc1ccc(O)cc1)NC(=O)[C@H](CCCCN)NC(=O)[C@@H]1CCCN1C(=O)[C@@H](N)CN1C(=O)c2ccc(N(C)C)cc2C1=O)C(C)C)[C@@H](C)O)C(=O)N[C@@H](C)C(=O)N[C@H](C(=O)O)[C@@H](C)O`: in experiment [2], the Activity is 578 cps/nM. The outcome in experiment [3] was Active. The Time in experiment [4] came out at 0.6 nanoseconds.
With `CSCC[C@H](NC(=O)[C@H](CO)NC(=O)[C@H](CCCNC(=N)N)NC(=O)[C@H](CNC(=O)c1cc2cc(N(C)C)ccc2cc1C(=O)O)NC(C)=O)C(=O)N[C@@H](C)C(=O)N[C@@H](C)C(=O)N[C@@H](C)C(=O)N[C@@H](C)C(=O)N[C@@H](CC(C)C)C(=O)O` (Ac-[Dap](X2)RSMAAAAL-OH), the IC50 in experiment [5] was 27 nM.
On the same count and under the same terms, then `CSCC[C@H](NC(=O)[C@H](CO)NC(=O)[C@H](CCCN=C(N)N)NC(=O)[C@H](CNC(=O)Cc1ccc(N(C)C)cc1C(=O)O)NC(C)=O)C(=O)N[C@@H](C)C(=O)N[C@@H](C)C(=O)N[C@@H](C)C(=O)N[C@@H](C)C(=O)N[C@@H](CC(C)C)C(=O)O` (Ac-[Dap](X3)RSMAAAAL-OH), with 28 nM.
As to `C[C@@H](O)[C@H](NC(=O)[C@H](CCC(=O)O)NC(=O)[C@@H](N)CN1C(=O)c2ccc(N(C)C)cc2C1=O)C(=O)N[C@@H](CC(=O)O)C(=O)N[C@@H](CCCCN)C(=O)N[C@@H](CC(=O)O)C(=O)N[C@@H](CCCCN)C(=O)N[C@@H](CO)C(=O)N[C@@H](CCCN=C(N)N)C(=O)O` (H-[X1]ETDKDKSR-OH), the half-inhibitory concentration (IC50) in experiment [1] is more than 10000 nM.
As for `CSCC[C@H](NC(=O)[C@H](CO)NC(=O)[C@H](CCCNC(=N)N)NC(=O)[C@@H](N)CN1C(=O)c2ccc(N(C)C)cc2C1=O)C(=O)N[C@@H](C)C(=O)N[C@@H](C)C(=O)N[C@@H](C)C(=O)N[C@@H](C)C(=O)N[C@@H](CC(C)C)C(=O)O` (H-[X1]RSMAAAAL-OH), the Activity in experiment [2] was 599 cps/nM. Also, the IC50 in experiment [1] and in experiment [5] was 4 nM each time. Further, the Time in experiment [4] is 0.82 nanoseconds. Further, the result in experiment [6] was Active.

For the origin of these results see ChEMBL document CHEMBL1250445, “Fluorogenic probes for monitoring peptide binding to class II MHC proteins in living cells” (Nat Chem Biol, 2007).
